This is an account of results in ChEMBL document CHEMBL4823260, “From High-Throughput Screening to Target Validation: Benzo[d]isothiazoles as Potent and Selective Agonists of Human Transient Receptor Potential Cation Channel Subfamily M Member 5 Possessing In Vivo Gastrointestinal Prokinetic Activity in Rodents” (J Med Chem, 2021).

SMILES strings stand for the structures. ≈ marks a conversion by molar mass, not a printed value.

Data set [1] has as its target Transient receptor potential cation channel subfamily V member 4 (Homo sapiens, UniProt Q9HBA0). Nature of the data set: Agonist activity at human TRPV4 expressed in HEK cells assessed as increase in GSK1016790A-induced intracellular calcium level measured after 1 hr by FLIPR assay. Type of data set: cell-based.
The nature of data set [2]: Efflux ratio of apparent permeability across basolateral to apical over apical to basolateral membrane in human Caco-2 cells incubated for 30 mins by LC-MS/MS analysis. Type of data set: ADME, cell-based. On the technique in general: Caco-2 monolayers are a common model of the intestinal barrier.
Data set [3] can be described thus: Apparent permeability across apical to basolateral membrane in human Caco-2 cells incubated for 30 mins by LC-MS/MS analysis. The data set is classed as ADME, cell-based.
In data set [4] the target is T1, Transient receptor potential cation channel subfamily M member 5 (Homo sapiens, UniProt Q9NZQ8).
T1 sequence (Q9NZQ8 whole entry): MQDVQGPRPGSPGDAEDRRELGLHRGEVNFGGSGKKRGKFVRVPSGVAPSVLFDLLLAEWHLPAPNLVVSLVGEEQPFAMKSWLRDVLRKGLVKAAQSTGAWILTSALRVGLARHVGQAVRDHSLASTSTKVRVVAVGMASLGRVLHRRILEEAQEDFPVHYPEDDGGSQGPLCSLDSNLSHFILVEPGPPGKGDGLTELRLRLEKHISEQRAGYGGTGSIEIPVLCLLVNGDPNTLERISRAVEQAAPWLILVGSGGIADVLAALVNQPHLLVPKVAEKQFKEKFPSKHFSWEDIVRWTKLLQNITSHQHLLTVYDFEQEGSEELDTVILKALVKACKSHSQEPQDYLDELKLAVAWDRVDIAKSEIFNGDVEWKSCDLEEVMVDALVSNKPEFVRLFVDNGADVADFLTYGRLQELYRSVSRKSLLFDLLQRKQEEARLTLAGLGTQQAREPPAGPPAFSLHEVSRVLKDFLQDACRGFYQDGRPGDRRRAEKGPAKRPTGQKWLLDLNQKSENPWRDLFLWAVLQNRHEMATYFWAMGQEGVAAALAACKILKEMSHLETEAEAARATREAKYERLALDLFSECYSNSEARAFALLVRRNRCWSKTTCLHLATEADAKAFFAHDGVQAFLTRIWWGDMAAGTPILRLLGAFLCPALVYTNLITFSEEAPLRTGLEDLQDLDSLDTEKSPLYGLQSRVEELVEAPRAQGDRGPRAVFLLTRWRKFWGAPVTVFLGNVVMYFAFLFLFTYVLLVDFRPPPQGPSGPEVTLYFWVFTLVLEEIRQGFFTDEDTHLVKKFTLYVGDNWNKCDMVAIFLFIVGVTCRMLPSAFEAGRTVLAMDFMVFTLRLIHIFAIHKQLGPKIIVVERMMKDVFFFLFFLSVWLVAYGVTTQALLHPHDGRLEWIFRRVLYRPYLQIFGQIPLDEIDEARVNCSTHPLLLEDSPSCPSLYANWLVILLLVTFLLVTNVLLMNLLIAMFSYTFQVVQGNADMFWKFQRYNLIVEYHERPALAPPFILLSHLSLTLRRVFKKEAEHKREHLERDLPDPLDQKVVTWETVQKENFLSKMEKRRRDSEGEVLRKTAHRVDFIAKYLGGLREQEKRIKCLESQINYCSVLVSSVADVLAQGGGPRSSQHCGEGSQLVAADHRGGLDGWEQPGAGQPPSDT
Nature of the data set: Agonist activity at human TRPM5 expressed in CHO-K1 cells maintained at 80 mV final holding potential by syncroPatch assay. The data set is classed as cell-based. The procedure, abridged: (§1)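 SyncroPatch 384 whole-cell recording at rt on CHO-K1 cells stably expressing human or mouse TRPM5. Intracellular solution had 2 mM Na-ATP and 5 μM free Ca2+. Cumulative doses 0.03–31.6 μM in 0.5% DMSO, 150 s each after 180 s vehicle. Current measured at the end of the +80 mV step, normalized to vehicle; pEC50 is the mean of ≥2 independent experiments.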
For orientation: In patch-clamp work, channel activity is measured electrically.

Data set [5] deals with T2, Transient receptor potential cation channel subfamily M member 5 (Mus musculus, UniProt Q9JJH7).
T2 sequence (Q9JJH7 whole entry): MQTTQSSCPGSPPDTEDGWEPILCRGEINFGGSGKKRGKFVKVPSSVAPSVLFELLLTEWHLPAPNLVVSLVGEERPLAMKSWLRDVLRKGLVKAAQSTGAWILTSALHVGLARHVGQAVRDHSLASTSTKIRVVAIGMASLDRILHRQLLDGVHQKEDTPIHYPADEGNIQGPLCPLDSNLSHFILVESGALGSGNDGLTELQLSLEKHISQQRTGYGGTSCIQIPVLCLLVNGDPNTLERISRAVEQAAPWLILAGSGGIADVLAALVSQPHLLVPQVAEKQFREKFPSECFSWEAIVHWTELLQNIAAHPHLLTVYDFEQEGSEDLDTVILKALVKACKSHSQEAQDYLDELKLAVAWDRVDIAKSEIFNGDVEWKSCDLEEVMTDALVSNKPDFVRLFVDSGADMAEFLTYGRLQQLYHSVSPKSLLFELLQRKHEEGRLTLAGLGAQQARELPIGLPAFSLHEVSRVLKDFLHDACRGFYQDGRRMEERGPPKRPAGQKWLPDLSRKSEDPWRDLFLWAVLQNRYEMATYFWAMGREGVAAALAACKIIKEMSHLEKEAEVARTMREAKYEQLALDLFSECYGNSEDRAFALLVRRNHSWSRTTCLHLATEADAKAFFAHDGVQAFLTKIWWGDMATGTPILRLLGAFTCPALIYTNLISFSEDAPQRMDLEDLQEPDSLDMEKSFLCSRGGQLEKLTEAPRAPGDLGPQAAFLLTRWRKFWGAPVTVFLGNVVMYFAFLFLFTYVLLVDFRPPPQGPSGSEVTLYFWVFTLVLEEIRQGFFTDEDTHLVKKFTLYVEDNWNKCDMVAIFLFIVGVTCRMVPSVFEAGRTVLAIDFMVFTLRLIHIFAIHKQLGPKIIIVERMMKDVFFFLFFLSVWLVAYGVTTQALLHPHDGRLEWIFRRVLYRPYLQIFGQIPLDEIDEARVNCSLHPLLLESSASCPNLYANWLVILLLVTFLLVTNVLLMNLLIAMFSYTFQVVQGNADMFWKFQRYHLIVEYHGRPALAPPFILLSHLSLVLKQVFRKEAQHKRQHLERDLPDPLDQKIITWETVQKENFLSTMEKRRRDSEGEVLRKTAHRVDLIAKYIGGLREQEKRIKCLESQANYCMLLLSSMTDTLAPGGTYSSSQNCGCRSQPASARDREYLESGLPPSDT
Nature of the data set: Agonist activity at mouse TRPM5 expressed in CHO-K1 cells maintained at 80 mV final holding potential by syncroPatch assay. Type of data set: cell-based. The procedure, abridged: as §1

Data set [6] is described as follows: Intrinsic clearance in human liver microsomes assessed per mg protein incubated up to 30 mins in presence of NADPH by LC-MS/MS analysis. The note with it: […]. Type of data set: ADME, Microsome.
Data set [7] in a line: Solubility of the compound in phospahte-buffered saline buffer at pH 7.4 incubated for 2 hrs by HPLC/UV analysis. Type of data set: physicochemical. The note with it: phosphate-buffered saline.
The target of data set [8] is Transient receptor potential cation channel subfamily M member 4 (Homo sapiens, UniProt Q8TD43). Nature of the data set: Agonist activity at human TRPM4 expressed in CHO cells assessed as change in membrane potential by FLIPR assay.
Chain of Transient receptor potential cation channel subfamily M member 4 (Q8TD43 whole entry): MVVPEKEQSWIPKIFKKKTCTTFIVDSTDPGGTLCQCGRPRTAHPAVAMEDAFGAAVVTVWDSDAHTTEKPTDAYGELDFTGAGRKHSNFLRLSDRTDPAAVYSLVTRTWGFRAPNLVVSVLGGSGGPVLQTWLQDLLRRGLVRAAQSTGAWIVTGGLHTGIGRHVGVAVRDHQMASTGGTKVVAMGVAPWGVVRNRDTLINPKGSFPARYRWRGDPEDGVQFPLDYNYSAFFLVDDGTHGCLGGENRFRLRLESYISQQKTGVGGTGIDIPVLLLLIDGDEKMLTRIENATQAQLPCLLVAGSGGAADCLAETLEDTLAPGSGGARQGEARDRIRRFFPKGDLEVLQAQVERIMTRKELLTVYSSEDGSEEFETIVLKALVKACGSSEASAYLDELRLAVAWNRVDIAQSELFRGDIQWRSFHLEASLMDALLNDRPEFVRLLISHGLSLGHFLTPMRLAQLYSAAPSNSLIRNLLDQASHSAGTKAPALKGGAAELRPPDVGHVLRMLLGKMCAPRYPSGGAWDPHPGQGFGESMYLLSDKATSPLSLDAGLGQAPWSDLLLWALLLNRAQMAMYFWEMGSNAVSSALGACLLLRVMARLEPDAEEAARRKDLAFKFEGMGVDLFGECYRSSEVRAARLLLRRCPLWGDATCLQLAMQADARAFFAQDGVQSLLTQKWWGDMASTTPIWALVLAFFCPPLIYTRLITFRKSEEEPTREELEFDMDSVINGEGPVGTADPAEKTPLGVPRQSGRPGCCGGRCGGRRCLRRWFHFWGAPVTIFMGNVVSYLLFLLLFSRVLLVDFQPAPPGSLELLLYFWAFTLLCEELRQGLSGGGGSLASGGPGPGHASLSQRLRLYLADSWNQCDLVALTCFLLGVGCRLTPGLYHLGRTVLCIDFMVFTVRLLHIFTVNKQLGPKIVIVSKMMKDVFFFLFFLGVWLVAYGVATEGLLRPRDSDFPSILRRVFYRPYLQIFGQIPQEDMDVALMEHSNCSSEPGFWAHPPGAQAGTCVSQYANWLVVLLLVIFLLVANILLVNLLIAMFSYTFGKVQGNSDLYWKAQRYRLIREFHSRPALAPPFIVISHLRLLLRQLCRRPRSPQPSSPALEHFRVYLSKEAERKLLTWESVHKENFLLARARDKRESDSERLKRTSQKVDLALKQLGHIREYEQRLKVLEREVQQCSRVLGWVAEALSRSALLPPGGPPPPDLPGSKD

Chain of Transient receptor potential cation channel subfamily V member 4 (Q9HBA0 whole entry): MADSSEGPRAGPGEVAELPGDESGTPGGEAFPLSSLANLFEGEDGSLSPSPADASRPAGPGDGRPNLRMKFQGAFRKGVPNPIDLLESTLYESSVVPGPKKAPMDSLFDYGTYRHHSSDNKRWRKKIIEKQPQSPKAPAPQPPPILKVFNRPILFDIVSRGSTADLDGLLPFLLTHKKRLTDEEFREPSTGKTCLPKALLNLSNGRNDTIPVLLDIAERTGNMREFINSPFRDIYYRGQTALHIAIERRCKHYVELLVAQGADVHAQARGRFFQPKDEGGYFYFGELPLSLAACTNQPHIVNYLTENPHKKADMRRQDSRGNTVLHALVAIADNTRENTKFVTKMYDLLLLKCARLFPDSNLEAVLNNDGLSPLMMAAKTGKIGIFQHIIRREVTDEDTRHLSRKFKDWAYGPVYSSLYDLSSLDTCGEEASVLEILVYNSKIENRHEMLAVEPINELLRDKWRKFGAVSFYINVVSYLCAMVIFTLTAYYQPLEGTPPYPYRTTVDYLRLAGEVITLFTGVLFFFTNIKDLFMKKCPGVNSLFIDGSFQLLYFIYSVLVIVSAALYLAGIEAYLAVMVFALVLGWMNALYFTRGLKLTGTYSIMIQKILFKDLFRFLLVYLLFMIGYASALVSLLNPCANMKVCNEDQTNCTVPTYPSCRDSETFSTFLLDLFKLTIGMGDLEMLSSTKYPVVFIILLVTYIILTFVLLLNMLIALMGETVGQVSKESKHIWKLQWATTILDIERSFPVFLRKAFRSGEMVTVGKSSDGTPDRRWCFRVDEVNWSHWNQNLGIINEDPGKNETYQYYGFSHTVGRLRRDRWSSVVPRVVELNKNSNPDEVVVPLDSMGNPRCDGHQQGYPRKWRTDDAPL

As usually defined, the EC50 is the concentration at which the effect is half-maximal. In general, efflux ratio refers to the permeability from basolateral to apical divided by that in the opposite direction, in the common usage. Usually Papp A→B stands for how fast a substance crosses the layer from the apical side. In general, solubility refers to the dissolved amount per volume that the medium holds. A high value points to much dissolved substance. Regarding `Clc1cnc(CNc2ccc3sncc3c2)s1`, the EC50 in data set [1] was over 15.8 µM; in data set [4], 0.0891 µM; in data set [5], 0.0851 µM; in data set [8] it was over 63.1 µM. Besides, the efflux ratio at 0.5 h in data set [2] came out at 0.97. Besides, in data set [3], the Papp A→B at 0.5 h is 12.6 ×10⁻⁶ cm/s. Besides, the microsomal CLint in data set [6] is 193 µL/min/mg. Moreover, the solubility at 2 h in data set [7] amounted to 50 µM (≈ 14.1 µg/mL).
In the case of `Clc1cnc(CNc2ccc3cnsc3c2)s1`, the EC50 is over 15.8 µM in data set [1], 0.0437 µM in data set [4], 0.0437 µM in data set [5] and over 63.1 µM in data set [8]. The efflux ratio at 0.5 h in data set [2] was 1.08. The Papp A→B at 0.5 h in data set [3] worked out at 10.7 ×10⁻⁶ cm/s. The microsomal CLint in data set [6] was determined as 146 µL/min/mg. The solubility at 2 h in data set [7] came to 511 µM (≈ 144 µg/mL).
Regarding `Clc1cnc(CNc2cc3sncc3cc2Cl)s1`, the half-maximal effective concentration (EC50) in data set [1] was over 15.8 µM; in data set [4] it was 0.00794 µM; in data set [5] it was 0.0158 µM; in data set [8] it was 3.16 µM. Further, the efflux ratio at 0.5 h in data set [2] amounted to 1.6. In data set [3], the Papp A→B at 0.5 h worked out at 4.1 ×10⁻⁶ cm/s. In addition, in data set [6], the microsomal CLint was determined as 172 µL/min/mg. The solubility at 2 h in data set [7] was determined as 30 µM (≈ 9.49 µg/mL).
